Source: PubChem BioAssay (several laboratories)
An excerpt weighted towards active compounds, which were near 0.77% of everything screened.
Rad51 HR inh: blocks human Rad51 in homologous recombination; inhibition, % at 10 µM; hRad51 DNA strand exchange, fluorescence dequenching; 0.085% of 200,000 active; AID 1385; Q06609;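 active means inhibition above 40% at the single screening dose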
Target sequence (Q06609 whole entry, looked up): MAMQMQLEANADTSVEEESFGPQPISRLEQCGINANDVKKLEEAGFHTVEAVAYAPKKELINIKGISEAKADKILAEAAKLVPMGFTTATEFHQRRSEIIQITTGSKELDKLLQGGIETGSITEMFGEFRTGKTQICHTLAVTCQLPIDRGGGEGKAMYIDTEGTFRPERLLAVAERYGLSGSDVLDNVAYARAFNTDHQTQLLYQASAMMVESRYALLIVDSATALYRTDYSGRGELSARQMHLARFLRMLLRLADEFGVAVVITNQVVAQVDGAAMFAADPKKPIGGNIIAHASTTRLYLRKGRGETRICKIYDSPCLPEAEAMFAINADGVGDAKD
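Material: Human Rad51 nucleoprotein filaments preassembled on unlabelled ssDNA | Also added: Labelled 47-mer dsDNA for strand exchange | Dosing: Single dose, 10 µM final compound | Schedule: 30-min compound preincubation and 15-min exchange, both room temperature | Technique: Fluorescence dequenching at 485/520 nm | Measure: Percent inhibition relative to plate controls and blanks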
HMGR II inh: blocks class II HMG-CoA reductase of Enterococcus faecalis; inhibition, % at 10 µM; purified E. faecalis HMGR, NADPH absorbance 340 nm kinetic; 0.41% of 190,000 active;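 active means inhibition above a set limit, the median over all tested compounds plus 3 SD, cut at about 9.5% in these data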;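 further: enzyme runs in reverse so mevalonate oxidation gives rising NADPH absorbance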
PERK inhibitor: blocks human PERK kinase. 0.17% of 220,000 active. AID 1416. Q9NZJ5. CHO PERK-DD fusion, SEAP luminescence translation reporter. inhibition, % at 5.6 µM;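 active means inhibition above the mean inhibition of all tested compounds plus 3 SD, set separately per screening campaign, cut at about 2.9% in these data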;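 further: PERK kinase domain activated by AP20187 dimerizer at 100 nM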
ABCB1 block: inhibitors of human ABCB1 transporter, ABCG2 counter-screen; P08183; CCRF-Adr cells, JC-1 efflux, flow cytometry; 0.067% of 190,000 active; inhibition, % at 6.6 µM; in the data active means inhibition above about 40%;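 further: higher value means more JC-1 retained so stronger ABCB1 efflux block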
ABCG2 block: human ABCG2 inhibition, ABCB1 as counter-screen | Q9UNQ0 | IgMXP3 cells, JC-1 efflux, flow cytometry | inhibition, % at 6.6 µM | 0.1% of 190,000 active | AID 1325;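 active means inhibition above 80%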
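Measure – % inhibition of efflux relative to nicardipine and DMSO · Test system – ABCG2 IgMXP3 and barcoded ABCB1 CCRF-Adr cell mix · Control set – nicardipine as high control, DMSO as low control · Compound – one concentration, 6.6 µM final · Signal – flow cytometry of retained JC-1 fluorescence · Timing – 10 min exposure at 25 °C with rotation, no wash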
Furin inh: inhibitors of human furin; P09958; purified furin, fluorogenic substrate cleavage; inhibition, % at 20 µM or 30 µM; 0.061% of 220,000 active; AID 463115; in the data active means inhibition above about 25%
ABCB1 single pt: confirmation of human ABCB1 transporter inhibitors, ABCG2 counter-screen | shares compounds with ABCG2 block | CCRF-Adr cells, JC-1 efflux, flow cytometry | inhibition, % at 6.6 µM | 7% of 270 active | AID 1451;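 active means inhibition of pump activity above 50%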
ABCG2 confirm: confirmation of human ABCG2 transporter inhibitors, ABCB1 counter-screen. shares compounds with ABCG2 block. IgMXP3 cells, JC-1 efflux, flow cytometry. inhibition, % at 6.6 µM. 6% of 270 active. AID 1453;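 active means inhibition above 50%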
IgMXP3 autofluor: compound fluoresces at 488/530 nm in IgMXP3 cells; shares compounds with ABCG2 block; compound autofluorescence 488/530 nm, flow; hits give high values; fluorescence at 6.6 µM; 30% of 270 active; AID 1480;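 active means fluorescence in ABCG2-expressing cells above the plate's control-well mean plus 3 SD, cut at about 15 in these data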
CCRF-Adr fluor: CCRF-Adr autofluorescence flag for ABCB1 confirmation | AID 1483 | shares compounds with ABCG2 block | fluorescence at 6.6 µM | CCRF-Adr cells, compound autofluorescence 488/530 nm, flow cytometry; hits give high values | 30% of 270 active;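 active means fluorescence beyond the plate control mean plus 3 SD, with a fluorescence-to-maximum score over 2, cut at about 25 in these data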
Hits are given with their value; . = inactive; / = no result given; + = active, no number.

SMILES	Rad51 HR inh	HMGR II inh	PERK inhibitor	ABCB1 block	ABCG2 block	Furin inh	ABCB1 single pt	ABCG2 confirm	IgMXP3 autofluor	CCRF-Adr fluor
COc1ccc(C(=O)NCC2CCCO2)cc1OC (stereo not given)	.	/	.	/	/	.	/	/	/	/
COc1ccc2cc(C(=O)NCc3ccco3)c(=Nc3ccc(C(=O)O)cc3)oc2c1	.	.	.	.	.	.	/	/	/	/
CCN1/C(=C/c2ccc3cccc(C)c3[n+]2CC)Sc2ccccc21	.	.	.	.	+	.	.	69	304	305
CC(Cc1cccs1)NC(=S)Nc1ccc(Cl)c(Cl)c1 (stereo not given)	.	.	.	.	.	.	.	.	.	.
O=C(c1ccc(-c2ccccc2Cl)s1)N1CCOCC1	.	/	/	/	/	/	/	/	/	/
CC1CCCC(C)N1C(=O)CSc1nnc(COc2cccc3cccnc23)o1 (stereo not given)	.	.	.	.	.	.	/	/	/	/
CC(C)c1ccc(OCc2cccc(C(=O)N/N=C/c3cccnc3)c2)cc1	.	.	.	.	.	.	/	/	/	/
COc1ccc(/C=N/NC(=O)c2ccccc2F)cc1CN1CCN(c2ccc(F)cc2)CC1	.	.	.	52	.	.	.	.	.	.
COc1ccc(-c2nn(-c3ccccc3)cc2/C=C/C(=O)N2CCN(c3ccccn3)CC2)cc1	.	.	.	48	.	.	.	.	18	.
COc1ccc(-n2cc(CNCc3cnc4ccccn34)c(-c3cccc(F)c3)n2)cc1	.	.	.	.	.	.	/	/	/	/
CCOc1cc(CNCCSc2nnnn2C)cc(Br)c1OCc1ccc(F)cc1	.	.	.	.	105	.	.	.	.	34
CCN(CC)c1ccc(/C=c2/sc3nnc(-c4ccccc4C)n3c2=O)cc1	.	.	.	77.0	.	.	.	.	139	249
CCCCCn1c(CN2CCN(Cc3ccccc3)CC2)nc2c1c(=O)n(C)c(=O)n2C	.	.	.	56.5	.	.	.	.	.	.
CCOC(=O)c1c(NC(=S)Nc2ccc(OC)cc2)sc2c1CCC2	.	.	.	.	.	.	/	/	/	/
COc1cc(C(=O)Nc2ccc(S(=O)(=O)NC(C)C)cc2)cc(OC)c1OC	.	.	.	.	82	.	.	.	.	.
CCOCCCNc1nc2c(C)cccn2c(=O)c1/C=C1\SC(=S)N(CC(C)C)C1=O	/	.	.	48.4	141.0	.	.	.	43.8	211
Cc1cccc(Oc2cc([N+](=O)[O-])cc3c2C(=O)Nc2ccccc2O3)c1	.	.	.	.	.	.	/	/	/	/
O=C1Nc2ccccc2Oc2cc([N+](=O)[O-])cc(Oc3ccccc3)c21	.	.	.	.	88.8	.	.	.	19.8	59
Cc1ccc(S(=O)(=O)/N=C2/C=C(Sc3ncn[nH]3)C(=O)c3ccccc32)cc1	/	.	.	.	.	.	/	/	/	/
COC(=O)[C@@H]1CC[C@H](C)[C@@H](c2ccc(C)cc2)N1C(=O)c1ccc(/C=N/O[C@@H](C)c2cn([C@H](CO)Cc3ccccc3)nn2)cc1	/	.	.	42	.	.	.	.	.	.
Cc1cc([N+](=O)[O-])ccc1NC(=O)Nc1ccccc1F	.	.	.	.	106	.	.	.	.	.
COc1ccc(CNC(=O)COC(=O)CCC2CCCCC2)cc1	.	.	.	.	.	.	/	/	/	/
CCN(CC)c1ccc(/C=c2\sc3nnc(-c4ccccc4Cl)n3c2=O)cc1	.	.	.	59.7	.	.	.	.	202	204
